Calls of active or inactive are those of the source. The calls are words filed in the database; no cut-off is given here.
What was measured:
[1] = Cytotoxicity against BALB/c mouse J774 cells assessed as reduction in cell viability after 72 hrs by alamarBlue assay; assay type: cell-based
Outline: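 J774 murine macrophages, 1×10^4 cells/well in DMEM + 10% FBS, pre-incubated 24 h at 37°C, 5% CO2; compounds 100–0.41 μM in triplicate for 72 h. AlamarBlue added for 4 h, absorbance at 570 and 600 nm; gentian violet positive control. CC50 from three independent experiments.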

J774 = test: Antiinflammatory activity in BALB/c mouse J774 cells assessed as inhibition of LPS/IFNgamma-induced nitric oxide production at 20 uM after 24 hrs by Griess method relative to control; assay type: functional; conditions: J774, 24 h
Outline: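 J774 macrophages, 2×10^5 cells/well in DMEM + 10% FBS, allowed to settle 2 h at 37°C, 5% CO2; stimulated with LPS (E. coli 0111:B4, 500 ng/mL) plus IFNγ (5 ng/mL) with compound present (primary screen at 20 μM). Nitrite measured by Griess in supernatants at 24 h; % inhibition against stimulated untreated control.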

Splenocyte [2] = test: Immunomodulatory activity in BALB/c mouse splenocytes assessed as inhibition of concanavalin A-induced lymphocyte proliferation by measuring [3H]-thymidine uptake after 48 to 72 hrs by scintillation counting analysis; assay type: functional, cell-based
Outline: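 BALB/c splenocytes at 1×10^6 cells/well, in triplicate, stimulated with Con A (2 μg/mL) or anti-CD3/CD28 beads (1:1 bead:cell) with compound at 12–0.04 μM. After 48 h, 1 μCi 3H-thymidine added for a further 18 h; scintillation counting. Proliferation as % uptake versus untreated; dexamethasone control. IC50 from three independent experiments.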

Splenocyte [3] = test: Antiinflammatory activity in BALB/c mouse splenocytes assessed as inhibition of concanavalin A-induced IL-2 level at 1 uM after 48 hrs by ELISA; assay type: functional, cell-based
Outline: (§1)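 Splenocytes from BALB/c mice at 5×10^6 cells/well in DMEM, stimulated with Con A 5 µg/mL, with compound at 10, 5 and 2.5 µM. Cell-free supernatants collected at 48 h and stored at -80 °C. IL-2, IL-4, IL-10, IL-17 and IFNγ measured by sandwich ELISA. Dexamethasone control at 10 µM (1.0 µM for IL-2). Mean±S.E.M. from one of two experiments.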

Splenocyte [4] = test: Antiinflammatory activity in BALB/c mouse splenocytes assessed as inhibition of concanavalin A-induced IL-17A level at 10 uM after 48 hrs by ELISA; assay type: functional, cell-based; outline: as §1
Splenocyte [5] = test: Antiinflammatory activity in BALB/c mouse splenocytes assessed as inhibition of concanavalin A-induced IFN-gamma level at 10 uM after 48 hrs by ELISA; assay type: functional, cell-based; outline: as §1
Splenocyte [6] = test: Antiinflammatory activity in BALB/c mouse splenocytes assessed as inhibition of concanavalin A-induced IL-4 level at 10 uM after 48 hrs by ELISA; assay type: functional, cell-based; outline: as §1
Splenocyte [7] = test: Antiinflammatory activity in BALB/c mouse splenocytes assessed as inhibition of concanavalin A-induced IL-10 level at 10 uM after 48 hrs by ELISA; assay type: functional, cell-based; outline: as §1
Mus musculus = test: Antiinflammatory activity in carrageenan-induced BALB/c mouse peritonitis model assessed as reduction in number of neutrophils in peritoneal fluid at 80 mg/kg, ip pretreated for 1 hr followed by carrageenan challenge measured after 4 hrs by hematoxylin and eosin staining-based assay relative to control; assay type: functional
Outline: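 Male BALB/c mice were dosed orally with compound (20 or 80 mg/kg) or vehicle; indomethacin 80 mg/kg was given ip. One hour later, carrageenan (250 µL of 1.0 mg/mL) was injected ip. Peritoneal lavage with 2 mL saline at 4 h. Total leukocytes counted in Neubauer chamber with Trypan blue; neutrophils by blinded 200-cell differential on H&E-stained cytospins.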

Row | Structure (SMILES) | CC50 at 72 h [1] | inhibition at 20 µM (J774) | IC50 (Splenocyte [2]) | also measured
1 | CN(C)c1ccc(C(=C2C=CC(=[N+](C)C)C=C2)c2ccc(N(C)C)cc2)cc1 [GENTIAN VIOLET] | 4.1 µM |  |  | 
2 | CC(/C=N/Nc1ccc([N+](=O)[O-])cc1)=N\NC(=O)c1ccccc1F | > 100 µM | 5.3% | > 12 µM | 
3 | CC(/C=N/Nc1ccc([N+](=O)[O-])cc1)=N\NC(=O)c1ccccc1N | 29.8 µM | 39.3% | 4.9 µM | 
4 | CC(/C=N/Nc1ccc([N+](=O)[O-])cc1)=N\NC(=O)c1ccc(O)cc1 | 51 µM | 43.8% | 1.51 µM | 
5 | CC(/C=N/Nc1ccc([N+](=O)[O-])cc1)=N\NC(=O)c1ccccc1C | > 100 µM | 21.9% | 6 µM | 
6 | CC(/C=N/Nc1ccc([N+](=O)[O-])cc1)=N\NC(=O)c1ccccc1Cl | > 100 µM | 39.4% | > 12 µM | 
7 | C[C@@H]1C[C@H]2[C@@H]3CCC4=CC(=O)C=C[C@]4(C)[C@@]3(F)[C@@H](O)C[C@]2(C)[C@@]1(O)C(=O)CO [DEXAMETHASONE] | 91.1 µM | 69.8% | 0.001 µM | inhibition (Splenocyte [3]): Active; inhibition (Splenocyte [4]): Active; inhibition (Splenocyte [5]): Active; inhibition (Splenocyte [6]): Active; inhibition (Splenocyte [7]): Active
8 | CC(/C=N/Nc1ccc([N+](=O)[O-])cc1)=N\NC(=O)c1ccccc1 | > 100 µM | 31.4% | > 12 µM | 
9 | CC(/C=N/Nc1ccc([N+](=O)[O-])cc1)=N\NC(=O)c1ccc(N)cc1 | 75 µM | 12.8% | > 12 µM | 
10 | CC(/C=N/Nc1ccc([N+](=O)[O-])cc1)=N\NC(=O)c1ccc2c(c1)OCO2 | > 100 µM | 23.2% | > 12 µM | 
11 | CC(/C=N/Nc1ccc([N+](=O)[O-])cc1)=N\NC(=O)c1ccc([N+](=O)[O-])cc1 | > 100 µM | 39.1% | 0.98 µM | 
12 | CC(/C=N/Nc1ccc([N+](=O)[O-])cc1)=N\NC(=O)c1ccccc1I | 40 µM | 56.8% | 2.98 µM | 
13 | COc1cc(C(=O)N/N=C(C)/C=N/Nc2ccc([N+](=O)[O-])cc2)ccc1O | > 100 µM | 6.6% | 5.1 µM | 
14 | CC(/C=N/N(C)c1ccc([N+](=O)[O-])cc1)=N\NC(=O)c1ccccc1O | 31.5 µM | 41% | 3.12 µM | 
15 | CC(/C=N/Nc1ccc([N+](=O)[O-])cc1)=N\NC(=O)c1ccccc1Nc1ccccc1 | > 100 µM | 14.1% |  | 
16 | CC(/C=N/N(C)c1ccc([N+](=O)[O-])cc1)=N\NC(=O)c1cc([N+](=O)[O-])cc([N+](=O)[O-])c1 | 39 µM | 51% | 1.11 µM | 
17 | CC(/C=N/Nc1ccc([N+](=O)[O-])cc1)=N\NC(=O)c1ccc(N(C)C)cc1 | > 100 µM | 25.6% | > 12 µM | 
18 | CC(/C=N/Nc1ccc([N+](=O)[O-])cc1)=N\NC(=O)c1cccc(C)c1 | > 100 µM | 9.3% | > 12 µM | 
19 | COc1ccc(C(=O)N/N=C(C)/C=N/Nc2ccc([N+](=O)[O-])cc2)cc1 | > 100 µM | 7.5% | > 12 µM | 
20 | CC(/C=N/N(C)c1ccc([N+](=O)[O-])cc1)=N\NC(=O)c1ccc(N)cc1 | 51.7 µM | 3.6% | > 12 µM | 
21 | CC(/C=N/Nc1ccc([N+](=O)[O-])cc1)=N\NC(=O)c1ccc(Cl)cc1 | 63.9 µM | 23% | 4.2 µM | 
22 | CC(/C=N/Nc1ccc([N+](=O)[O-])cc1)=N\NC(=O)c1ccc(C(F)(F)F)cc1 | 78.7 µM | 18.7% | > 12 µM | 
23 | CC(/C=N/Nc1ccc([N+](=O)[O-])cc1)=N\NC(=O)c1ccccc1O | 29.5 µM | 59.7% | 1.64 µM | 
24 | CC(/C=N/Nc1ccc([N+](=O)[O-])cc1)=N\NC(=O)c1ccccc1Oc1ccccc1 | > 100 µM | 5.5% | > 12 µM | 
25 | CC(/C=N/Nc1ccc([N+](=O)[O-])cc1)=N\NC(=O)c1ccc(C(C)(C)C)cc1 | > 100 µM | 4.8% | > 12 µM | 
26 | COc1ccc2c(c1)c(CC(=O)O)c(C)n2C(=O)c1ccc(Cl)cc1 [INDOMETHACIN] |  |  |  | inhibition in vivo at 80 mg/kg (Mus musculus): 35.9%
